Bioassay records (PubChem BioAssay)
CCR6 antag = CCR6 receptor antagonists, primary screen, cell-based, CHO-K1, luminescence, beta-arrestin, uHTS; CHO-K1 CCR6 PathHunter beta-arrestin, CCL20-stimulated; inhibition, % at 20 µM; 0.49% of 340,000 active; AID 493098, 2011;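 active = compounds whose inhibition of the agonist-driven luminescence signal at 20 µM reaches about 50%, limit read from the data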;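 also: cells stimulated with CCL20 at 14 nM final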
APJ agonist = agonists of human apelin receptor APJ, primary screen, CHO-K1 cells, PathHunter beta-arrestin, luminescence; 0.11% of 330,000 active; activation, % at 20 µM; P35414; 0% DMSO wells, 100% apelin;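 active = activation more than six SD over the plate average, tested at 20 µM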
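Test system: CHO-K1 APJ beta-arrestin complementation cell line. Amount: cell density 1000 per well. Controls: DMSO negative, 10 nM Apelin-13 positive. Signal: luminescent beta-gal fragment complementation, chemiluminescent substrate. Read-out basis: agonist-driven arrestin binding to APJ. Timing: compound stimulation 90 min at 25 °C, detection 60 min.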
EBI2 antag = EBI2 receptor antagonists, beta-arrestin recruitment, primary screen, cell-based, luminescence, 7a,25-OHC stimulation, uHTS. 7a,25-OHC stimulated. inhibition, % at 5 µM. 0.81% of 360,000 active. AID 651636, 2012; in the data active = inhibition above about 38%;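 also: enzyme fragment complementation signal reports receptor beta-arrestin coupling in cells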
HTR2A ag = mouse Htr2a agonists via beta-arrestin recruitment, primary screen, cell-based, luminescence. 5-hydroxytryptamine receptor 2A (Mus musculus), P35363. CHO-K1 mHTR2A beta-arrestin complementation; percent of 30 µM serotonin response. activation, % at 7.6 µM. 0.66% of 360,000 active;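 active = activation above a run cutoff, the mean activation of all tested compounds plus 3 SD, cut at about 14% in these data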
APJ antag = antagonists of human apelin receptor APJ, primary screen, CHO-K1 cells, beta-arrestin complementation, luminescence; inhibition, % at 20 µM; 0.32% of 330,000 active; P35414; AID 2521, 2010;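 active = inhibition above about 40% at 20 µM, limit read from the data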;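 also: cells challenged with 10 nM apelin-13 agonist together with compound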
CXCR6 inh = CXCR6 receptor inhibitors, primary screen, cell-based, beta-arrestin, luminescence, CHO-K1 PathHunter, 1536-well; inhibition, % at 20 µM; 0.36% of 360,000 active; in the data active = inhibition above about 34%, passing the limit was not always enough;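 also: antagonist mode with CXCL16 agonist at 10 nM final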
Target sequence (O00574 whole entry, looked up): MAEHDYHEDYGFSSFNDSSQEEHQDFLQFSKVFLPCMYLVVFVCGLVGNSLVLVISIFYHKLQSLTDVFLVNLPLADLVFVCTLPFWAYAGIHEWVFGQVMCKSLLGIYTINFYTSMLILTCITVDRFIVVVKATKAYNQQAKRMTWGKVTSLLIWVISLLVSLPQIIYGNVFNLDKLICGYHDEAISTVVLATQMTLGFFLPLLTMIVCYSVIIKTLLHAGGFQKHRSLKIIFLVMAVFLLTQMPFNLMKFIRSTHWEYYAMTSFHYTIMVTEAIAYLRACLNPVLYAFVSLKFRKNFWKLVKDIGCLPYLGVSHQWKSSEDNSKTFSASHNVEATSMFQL
APJ ag confirm = agonists of human apelin receptor APJ, confirmation, cell-based, single concentration, CHO-K1, beta-arrestin, luminescence; shares compounds with APJ agonist; CHO-K1 APJ PathHunter beta-arrestin; activation, % at 20 µM; 10% of 310 active;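 active = activation above 40%, taking the highest of four retests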
APJ antag confirm = APJ antagonists blocking beta-arrestin recruitment, confirmation, cell-based, luminescence, single concentration, uHTS hits. shares compounds with APJ antag. antagonist mode. inhibition, % at 20 µM. 66% of 950 active. AID 2766, 2010; in the data active = inhibition above about 50%
CXCR6 confirm = CXCR6 receptor antagonists, confirmation, cell-based, single concentration, beta-arrestin, luminescence; shares compounds with CXCR6 inh; CHO-K1 CXCR6 PathHunter beta-arrestin; inhibition, % at 20 µM; 65% of 700 active; AID 602409, 2012;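 active = mean inhibition over four retests above 40%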;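 also: receptor stimulated with 10 nM CXCL16 agonist; beta-galactosidase fragment complementation upon beta-arrestin recruitment to receptor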
MOR ag counter = OPRM1 agonists via beta-arrestin recruitment, confirmation, counter-screen for mouse HTR2A agonist project, cell-based, luminescence, single concentration. activation, % at 9.3 µM. 5.3% of 2,300 active. U2OS OPRM1 beta-arrestin PathHunter; DMSO 0%, DAMGO 9.3 µM 100%. shares compounds with HTR2A ag;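 active = mean activation above the mean of DMSO-only wells plus 3 SD, cut at about 0.5% in these data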
HTR2A ag conf = mouse HTR2A agonists, beta-arrestin recruitment, confirmation, cell-based, luminescence, CHO-K1 PathHunter, triplicate. activation, % at 7.6 µM. DMSO 0%, 30 µM serotonin 100%. shares compounds with HTR2A ag. 19% of 2,300 active;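 active = mean activation across triplicates above the hit threshold derived in the original primary screen, cut at about 15% in these data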
Hits are given with their value; 0 = inactive; - = no result shown. In the library only some 2.2% were active in any assay of this set; here they are far more common.

SMILES	CCR6 antag	APJ agonist	EBI2 antag	HTR2A ag	APJ antag	CXCR6 inh	APJ ag confirm	others
COc1cc(C2Nc3ccc4ncccc4c3C3=C2C(=O)CCC3)cc(OC)c1OC (centres undefined)	0	0	0	0	0	0	-
S=C(Nc1ccccc1)Nc1nc2ccccc2n1CCOc1ccc(Br)cc1	0	0	0	0	0	0	-
CC(C)NC(=O)c1cc(C2CCCCN2C(=O)c2cc(C(C)(C)C)nn2C)on1 (centres undefined)	-	-	0	0	-	0	-
Cc1ccc2c(=O)c(CN3CCCCCC3)c(C)[nH]c2c1C	0	24.9	0	0	0	0	0
COc1cc2c3nnc(-c4ccc(F)cc4)c-3cn(Cc3ccccc3)c2cc1OC	0	24.2	0	25.4	0	0	0	MOR ag counter=0;HTR2A ag conf=0
Cc1cccc(/C(N)=N/OC(=O)c2cccc3ccccc23)c1	-	36.5	0	0	0	0	0
CC[n+]1c(/C=C/N(C)c2ccccc2)n(-c2ccccc2)c2ccc(-c3nc4ccccc4s3)cc21	0	26	0	20	0	0	0
CC1(C(=O)NCc2cccc3ccccc23)CCN1C(=O)C1(c2ccccc2)CCCC1 (centres undefined)	-	-	0	0	-	0	-
CCOC(=O)N1CCN(C(=O)c2cc3cc(OC)c(OC)cc3[nH]2)CC1	0	0	0	0	0	0	-
COc1cc2[nH]c(=O)c(C(=O)NCc3ccc(C)cc3)c(O)c2cc1OC	-	-	0	0	-	0	-
Cc1cc(C)c2sc(N(CCCN(C)C)C(=O)c3ccc(S(=O)(=O)N4CCc5ccccc5C4)cc3)nc2c1	-	66.0	0	0	0	0	44.5
COc1ccc(-c2cc(-c3nc4ccccn4c3NCc3ccccc3)ccc2OC)cc1	0	23.1	0	32.6	0	0	0	MOR ag counter=1.4;HTR2A ag conf=29.4
COc1ccc(C)cc1S(=O)(=O)N(C)CC(=O)NCc1ccco1	0	25.4	0	15.9	0	0	0	MOR ag counter=0;HTR2A ag conf=0
O=C(c1cc2cc(Cl)ccc2[nH]1)N1CCCCC1	0	0	0	0	0	0	-
CCCCNC(=O)C1C(c2ccccc2)=Nc2ccccc2N1C(=O)c1ccc(C)cc1 (centres undefined)	-	-	0	0	-	-	-
N/C(=N\OC(=O)c1cccs1)C1(c2ccc(Cl)cc2Cl)CC1	0	0	0	0	0	0	-
O=C(c1ccco1)N1CCN(S(=O)(=O)/C=C/c2ccccc2)CC1	0	0	0	0	0	0	-
CCOc1ccc(/C=C/[N+](=O)[O-])c2ccccc12	-	16.3	0	0	0	60.2	0	CXCR6 confirm=52.0
CCC(c1nnnn1-c1ccc2c(c1)OCCO2)N1CCN(C(C)=O)CC1 (centres undefined)	-	-	0	0	-	0	-
OC(c1ccc(F)cc1)c1ncc(-c2ccc(Oc3ccccc3)cc2)[nH]1 (centres undefined)	-	-	0	0	-	0	-
O=S(=O)(c1cccc(Cl)c1Cl)N1CCCCC1	0	0	0	0	40.4	0	-	APJ antag confirm=0
CN(C(=O)c1ccc(Cl)cc1)c1ccc(OCC(=O)Nc2cc(C(=O)O)ccc2Cl)cc1	0	-	-	-	-	-	-
CCN(CC(=O)Nc1ccc(NC(C)=O)cc1)C(=O)c1oc2c(ccc3ccccc32)c1C	0	22	0	0	0	0	0
CCCc1cc(C(=O)Nc2sc3c(c2C(=O)OCC)CCCC3)no1	0	68	0	0	0	0	0
COc1cccc2sc3ccc(NCCC4CCCN4C)cc3c(=O)c12 (centres undefined)	0	52.5	0	0	0	0	0
SMILES	CCR6 antag	APJ agonist	EBI2 antag	HTR2A ag	APJ antag	CXCR6 inh	APJ ag confirm	others
C=CCn1c(SCCC)nc(O)cc1=O	0	34	0	0	0	0	0
C=C1CCN([C@@H](CC(C)C)C(=O)O)S(=O)(=O)c2ccccc21	0	45	0	0	0	0	0
CC1=C(C(=O)N(C(C)C)C(C)C)CC(CC(=O)NCc2cccc3ccccc23)C(=O)N1CCC1=CCCCC1 (centres undefined)	-	-	0	0	-	0	-
CC1(C(=O)NCc2ccccc2)CN(S(C)(=O)=O)CC(=O)N1C1CC1 (centres undefined)	-	-	0	0	-	-	-
Cc1cc2nc(-c3ccc(F)cc3)c(Cc3cccc(Cl)c3)n2c(C)c1Br	-	-	0	0	-	0	-
CC(=O)N1CCN(C(C(=O)Nc2c(C)cccc2C)c2cccc(F)c2)CC1 (centres undefined)	-	-	0	0	-	-	-
COC/C=C/C1=CC2=CC(=O)C(C)(OC(=O)c3cnc4ccccc4n3)C(=O)C2=CN1C1CCCC1 (centres undefined)	-	121.9	-	-	0	-	0
CCOC(=O)C1=CCN(S(=O)(=O)c2ccc(C)cc2)C1c1cccc(F)c1 (centres undefined)	-	-	0	0	-	0	-
CCOC(=O)N1CCN(C(=O)c2ccc(Cn3c(=S)[nH]c4cc5c(cc4c3=O)OCO5)cc2)CC1	0	23	0	0	0	0	0
Cc1cc(O)cc(O)c1/C=N/NC(=O)c1ccc2c(c1)OCCO2	-	-	0	0	-	0	-
Cc1ccccc1CN1CCN(C(=O)[C@H]2O[C@@H](n3cnc4c(N)ncnc43)[C@H](O)[C@@H]2O)CC1	-	-	0	0	-	0	-
Cc1ccc(S(=O)(=O)NCc2ccc(C(=O)N3CCN(c4ccc([N+](=O)[O-])cc4)CC3)cc2)cc1	0	19.0	0	0	0	0	0
